# Test results taken from ChEMBL document CHEMBL1126625, “7-Azetidinylquinolones as antibacterial agents. Synthesis and structure-activity relationships” (J Med Chem, 1993).
# How the values were obtained:
# Enterococcus faecalis = assay: Minimum inhibitory concentration (MIC) preventing growth of Streptococcus faecalis ATCC 10541; format: functional
# Mus musculus [1] = assay: Blood level after oral administration in mice (50 mg/kg) was determined by bioassay procedure and represent total activity present in the serum; format: ADME, organism-based; details: in vivo
# Summary of the method: (§1)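 Single oral dose of 50 mg/kg to mice. Blood taken from groups of six mice at 0.5, 1, 2 and 4 h after dosing. Serum levels measured by disk agar diffusion bioassay with Bacillus subtilis ATCC 6633 on Seed Agar, plates incubated 18 h at 37 °C, giving total activity in serum. AUC 0-4 h expressed as μg/mL […].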
# Bacillus subtilis = assay: Minimum inhibitory concentration (MIC) preventing growth of Bacillus subtilis; format: functional
# Staphylococcus aureus [2] = assay: Efficacy on systemic infections after oral administration in mice was determined against […] HS-93; format: functional
# Summary of the method: (§2)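 Mouse protection test using 4 groups of 10 mice. Mice were infected intraperitoneally with a bacterial suspension slightly above LD100. A single oral dose was given immediately after infection, with four doses, one per group, chosen from in vitro activity. Survival was scored after one week, and ED50 (total mg/kg protecting 50% of mice) was interpolated from group survival rates.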
# Klebsiella pneumoniae = assay: Minimum inhibitory concentration (MIC)preventing growth of Klebsiella pneumoniae; format: functional
# Escherichia coli [3] = assay: Efficacy on systemic infections after oral administration in mice was determined against Escherichia coli HM-42; format: functional; summary of the method: as §2
# Pseudomonas aeruginosa [4] = assay: Efficacy on systemic infections after oral administration in mice was determined against Pseudomonas aeruginosa HS-116; format: functional; summary of the method: as §2
# Bacillus cereus = assay: Minimum inhibitory concentration (MIC) preventing growth of Bacillus cereus; format: functional
# Escherichia coli [5] = assay: Minimum inhibitory concentration (MIC)preventing growth of Escherichia coli; format: functional
# Morganella morganii = assay: Minimum inhibitory concentration (MIC) preventing growth of Morganella morganii; format: functional
# Staphylococcus aureus [6] = assay: Minimum inhibitory concentration (MIC) preventing growth of […]; format: functional
# Proteus vulgaris = assay: Minimum inhibitory concentration (MIC) preventing growth of Proteus vulgaris; format: functional
# [7] = test system: Staphylococcus epidermidis; assay: Minimum inhibitory concentration (MIC) preventing growth of Staphylococcus epidermidis; format: functional
# Enterobacter cloacae = assay: Minimum inhibitory concentration (MIC)preventing growth of Enterobacter cloacae; format: functional
# Pseudomonas aeruginosa [8] = assay: Minimum inhibitory concentration (MIC)preventing growth of Pseudomonas aeruginosa; format: functional
# Mus musculus [9] = assay: Blood level after oral administration in mice (50 mg/kg) was determined (area under the concentration-time curve recorded at 0.5, 1, 2, and 4 hour after dosing); format: ADME, organism-based; set-up: dose 50 mg/kg, time < 4 hr, route oral; details: in vivo; summary of the method: as §1
SMILES,MIC (Enterococcus faecalis),AUC (Mus musculus [1]),MIC (Bacillus subtilis),MIC (Klebsiella pneumoniae),MIC (Bacillus cereus),MIC (Escherichia coli [5]),MIC (Morganella morganii),MIC (Staphylococcus aureus [6]),MIC (Proteus vulgaris),MIC [7],MIC (Enterobacter cloacae),MIC (Pseudomonas aeruginosa [8]),AUC (Mus musculus [9]),ED50 (Staphylococcus aureus [2]),ED50 (Escherichia coli [3]),ED50 (Pseudomonas aeruginosa [4])
CC1(N)CN(c2nc3c(cc2F)c(=O)c(C(=O)O)cn3C(C)(C)C)C1,1 µg/mL,11300 ng·h/mL,0.015 µg/mL,0.015 µg/mL,0.12 µg/mL,0.06 µg/mL,0.12 µg/mL,0.12 µg/mL,0.25 µg/mL,0.12 µg/mL,0.12 µg/mL,2 µg/mL,,,,
CC1(N)CN(c2nc3c(cc2F)c(=O)c(C(=O)O)cn3-c2ccc(F)cc2F)C1,0.5 µg/mL,46400 ng·h/mL,0.06 µg/mL,0.06 µg/mL,0.12 µg/mL,0.12 µg/mL,0.25 µg/mL,0.12 µg/mL,0.5 µg/mL,0.12 µg/mL,0.12 µg/mL,1 µg/mL,,6.7 mg/kg,3.1 mg/kg,108 mg/kg
CN(C)C1CN(c2cc3c(cc2F)c(=O)c(C(=O)O)cn3C2CC2)C1,1 µg/mL,,0.015 µg/mL,0.015 µg/mL,0.12 µg/mL,0.06 µg/mL,0.12 µg/mL,0.12 µg/mL,0.12 µg/mL,0.12 µg/mL,0.06 µg/mL,2 µg/mL,10600 ng·h/mL,35.6 mg/kg,1.3 mg/kg,44.5 mg/kg
CNC1(C)CN(c2cc3c(cc2F)c(=O)c(C(=O)O)cn3C(C)(C)C)C1,0.5 µg/mL,4600 ng·h/mL,0.06 µg/mL,0.06 µg/mL,0.25 µg/mL,0.25 µg/mL,0.5 µg/mL,0.25 µg/mL,0.5 µg/mL,0.25 µg/mL,0.25 µg/mL,4 µg/mL,,,,
CC1(N)CN(c2cc3c(cc2F)c(=O)c(C(=O)O)cn3C(C)(C)C)C1,0.5 µg/mL,5400 ng·h/mL,0.06 µg/mL,0.12 µg/mL,0.25 µg/mL,0.12 µg/mL,0.25 µg/mL,0.25 µg/mL,0.25 µg/mL,0.12 µg/mL,0.25 µg/mL,2 µg/mL,,,,
CN(C)C1CN(c2c(F)cc3c(=O)c(C(=O)O)cn(C4CC4)c3c2F)C1,1 µg/mL,,0.015 µg/mL,0.06 µg/mL,0.25 µg/mL,0.06 µg/mL,0.12 µg/mL,0.25 µg/mL,0.25 µg/mL,0.25 µg/mL,0.06 µg/mL,2 µg/mL,38200 ng·h/mL,19.8 mg/kg,1.7 mg/kg,90.8 mg/kg
CNC1(C)CN(c2c(F)cc3c(=O)c(C(=O)O)cn(C4CC4)c3c2F)C1,1 µg/mL,,0.12 µg/mL,0.12 µg/mL,0.5 µg/mL,0.12 µg/mL,0.12 µg/mL,0.5 µg/mL,1 µg/mL,0.5 µg/mL,0.12 µg/mL,2 µg/mL,15800 ng·h/mL,15 mg/kg,1.4 mg/kg,27.2 mg/kg

# Compounds with a lower MIC (Enterococcus faecalis), results first:
MIC (Enterococcus faecalis),AUC (Mus musculus [1]),MIC (Bacillus subtilis),MIC (Klebsiella pneumoniae),MIC (Bacillus cereus),MIC (Escherichia coli [5]),MIC (Morganella morganii),MIC (Staphylococcus aureus [6]),MIC (Proteus vulgaris),MIC [7],MIC (Enterobacter cloacae),MIC (Pseudomonas aeruginosa [8]),AUC (Mus musculus [9]),SMILES,ED50 (Staphylococcus aureus [2]),ED50 (Escherichia coli [3]),ED50 (Pseudomonas aeruginosa [4])
0.25 µg/mL,4000 ng·h/mL,0.015 µg/mL,0.12 µg/mL,0.12 µg/mL,0.015 µg/mL,0.015 µg/mL,0.06 µg/mL,0.015 µg/mL,0.06 µg/mL,0.015 µg/mL,0.25 µg/mL,,CNC1CN(c2c(F)cc3c(=O)c(C(=O)O)cn(C4CC4)c3c2Cl)C1,15.2 mg/kg,2 mg/kg,39 mg/kg
0.25 µg/mL,2800 ng·h/mL,0.06 µg/mL,0.03 µg/mL,0.06 µg/mL,0.03 µg/mL,0.03 µg/mL,0.06 µg/mL,0.12 µg/mL,0.06 µg/mL,0.03 µg/mL,0.25 µg/mL,,CC1(N)CN(c2c(F)cc3c(=O)c(C(=O)O)cn(C4CC4)c3c2Cl)C1,4.1 mg/kg,2 mg/kg,59.8 mg/kg
0.06 µg/mL,13000 ng·h/mL,0.015 µg/mL,0.015 µg/mL,0.015 µg/mL,0.015 µg/mL,0.015 µg/mL,0.015 µg/mL,0.015 µg/mL,0.015 µg/mL,0.015 µg/mL,0.12 µg/mL,,NC1CN(c2c(F)cc3c(=O)c(C(=O)O)cn(-c4ccc(F)cc4F)c3c2Cl)C1,1.7 mg/kg,2.3 mg/kg,55 mg/kg
